Experiments:
Histamine H2 receptor [1] = biological target: T1, Histamine H2 receptor (Cavia porcellus, UniProt P47747); experiment: Antagonistic activity against H2 receptor in guinea pig was evaluated
How it was run: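 Isolated guinea pig atrium preparation loaded with 400-mg tension, with propranolol (0.5 μM) present throughout. Histamine concentration-response curves were run with and without several antagonist concentrations (B). The dose ratio x was taken from histamine concentrations giving half-maximal responses. K_B was calculated as B/(x − 1), and pA2 = −log K_B.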

Histamine H2 receptor [2] = biological target: T1, Histamine H2 receptor; experiment: Antagonistic activity against H2 receptor in guinea pig.

T1 sequence (P47747 whole entry): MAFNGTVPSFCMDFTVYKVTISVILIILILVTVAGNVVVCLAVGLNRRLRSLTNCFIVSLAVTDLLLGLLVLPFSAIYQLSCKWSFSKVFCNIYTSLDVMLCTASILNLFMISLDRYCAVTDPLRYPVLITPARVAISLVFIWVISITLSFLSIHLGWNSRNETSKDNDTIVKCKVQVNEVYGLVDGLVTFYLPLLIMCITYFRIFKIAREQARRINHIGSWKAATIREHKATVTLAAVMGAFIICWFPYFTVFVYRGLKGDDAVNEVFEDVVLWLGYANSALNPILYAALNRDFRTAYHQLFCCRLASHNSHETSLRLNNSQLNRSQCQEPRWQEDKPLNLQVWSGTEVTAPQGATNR

| Kd (Histamine H2 receptor [1]) [µM] | Kd (Histamine H2 receptor [2]) [nM] | SMILES |
| --- | --- | --- |
| 17.8 |  | CSC(=NCCSCc1[nH]cnc1C)NCCCc1cnc[nH]1 |
|  | 1580 | Cc1nc[nH]c1CSCCNC(=N)NCCCc1cn(C)cn1 |

From BindingDB's records for doi:10.1021/jm00148a007 (1985)
